In ChEMBL document CHEMBL1124112, “Indoline analogues of idazoxan: potent alpha 2-antagonists and alpha 1-agonists” (J Med Chem, 1988):

How the values were obtained:
Rattus norvegicus [1] = test: In vivo antagonist dose producing two fold shift of UK-14,304 in pithed rats. (prejunctional)
[2] = target: T1, Adrenergic receptor alpha-2 (Rattus norvegicus, UniProt P22086+P19328+P22909); test: Inhibition of saturable binding of [3H]idazoxan to alpha2-site in rat cerebral cortical membranes.; format: cell membranes, Membrane
T1 sequence (P22086 whole entry): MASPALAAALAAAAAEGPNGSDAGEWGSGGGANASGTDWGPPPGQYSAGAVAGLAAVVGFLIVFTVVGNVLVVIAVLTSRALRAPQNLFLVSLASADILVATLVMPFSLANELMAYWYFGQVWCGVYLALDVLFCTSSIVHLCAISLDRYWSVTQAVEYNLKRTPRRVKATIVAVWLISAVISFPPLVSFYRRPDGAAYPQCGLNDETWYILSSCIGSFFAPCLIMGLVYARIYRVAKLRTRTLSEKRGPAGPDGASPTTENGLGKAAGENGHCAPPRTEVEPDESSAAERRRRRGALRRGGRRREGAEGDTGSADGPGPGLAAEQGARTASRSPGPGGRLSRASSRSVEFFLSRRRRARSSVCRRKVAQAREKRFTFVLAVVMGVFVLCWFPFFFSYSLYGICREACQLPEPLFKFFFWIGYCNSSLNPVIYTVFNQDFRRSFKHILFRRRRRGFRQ
T1 sequence (P19328 whole entry): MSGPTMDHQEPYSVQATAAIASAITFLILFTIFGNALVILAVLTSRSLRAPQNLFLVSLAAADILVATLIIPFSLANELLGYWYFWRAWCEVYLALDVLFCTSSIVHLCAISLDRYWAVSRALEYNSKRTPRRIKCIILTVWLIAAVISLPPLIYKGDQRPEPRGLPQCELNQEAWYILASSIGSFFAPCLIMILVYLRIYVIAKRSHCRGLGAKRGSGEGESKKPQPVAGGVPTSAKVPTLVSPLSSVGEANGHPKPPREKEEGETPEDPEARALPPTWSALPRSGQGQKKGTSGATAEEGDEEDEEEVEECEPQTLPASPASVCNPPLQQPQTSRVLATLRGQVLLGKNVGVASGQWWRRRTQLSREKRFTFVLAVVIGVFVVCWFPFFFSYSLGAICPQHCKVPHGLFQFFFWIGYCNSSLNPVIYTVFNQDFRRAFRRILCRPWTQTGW
T1 sequence (P22909 whole entry): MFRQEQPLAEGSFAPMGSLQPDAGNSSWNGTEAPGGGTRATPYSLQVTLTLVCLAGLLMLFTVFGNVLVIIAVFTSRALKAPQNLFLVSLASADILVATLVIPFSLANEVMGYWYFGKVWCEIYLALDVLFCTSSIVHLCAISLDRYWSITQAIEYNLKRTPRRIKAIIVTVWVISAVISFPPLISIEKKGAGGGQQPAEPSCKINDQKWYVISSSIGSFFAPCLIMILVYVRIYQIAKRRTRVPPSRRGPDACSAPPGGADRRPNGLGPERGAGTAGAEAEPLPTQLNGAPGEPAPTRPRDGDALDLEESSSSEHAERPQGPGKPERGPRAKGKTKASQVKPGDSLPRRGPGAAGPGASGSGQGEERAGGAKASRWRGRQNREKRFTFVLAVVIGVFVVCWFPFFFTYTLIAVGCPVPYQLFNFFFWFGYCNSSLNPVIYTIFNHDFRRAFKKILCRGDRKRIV

[3] = target: T2, Adrenergic receptor alpha-1 (Rattus norvegicus, UniProt P15823+P23944+P43140); test: Inhibition of saturable binding of [3H]prazosin to alpha-1 adrenergic receptor site in rat cerebral cortical membranes.; format: cell membranes, Membrane
T2 sequence (P15823 whole entry): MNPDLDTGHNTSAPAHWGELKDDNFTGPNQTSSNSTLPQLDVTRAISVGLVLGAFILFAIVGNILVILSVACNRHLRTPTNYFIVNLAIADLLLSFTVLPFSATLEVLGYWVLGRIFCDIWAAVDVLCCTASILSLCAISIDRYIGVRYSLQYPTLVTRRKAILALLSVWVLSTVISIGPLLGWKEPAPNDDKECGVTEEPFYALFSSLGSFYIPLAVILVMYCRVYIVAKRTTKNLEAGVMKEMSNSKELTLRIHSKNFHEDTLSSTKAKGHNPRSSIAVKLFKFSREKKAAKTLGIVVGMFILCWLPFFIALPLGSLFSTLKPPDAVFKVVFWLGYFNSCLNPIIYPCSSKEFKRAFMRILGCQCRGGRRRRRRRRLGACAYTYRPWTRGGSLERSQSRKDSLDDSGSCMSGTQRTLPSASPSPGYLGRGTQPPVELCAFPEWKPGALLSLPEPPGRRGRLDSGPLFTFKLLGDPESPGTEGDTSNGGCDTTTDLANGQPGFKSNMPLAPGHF
T2 sequence (P23944 whole entry): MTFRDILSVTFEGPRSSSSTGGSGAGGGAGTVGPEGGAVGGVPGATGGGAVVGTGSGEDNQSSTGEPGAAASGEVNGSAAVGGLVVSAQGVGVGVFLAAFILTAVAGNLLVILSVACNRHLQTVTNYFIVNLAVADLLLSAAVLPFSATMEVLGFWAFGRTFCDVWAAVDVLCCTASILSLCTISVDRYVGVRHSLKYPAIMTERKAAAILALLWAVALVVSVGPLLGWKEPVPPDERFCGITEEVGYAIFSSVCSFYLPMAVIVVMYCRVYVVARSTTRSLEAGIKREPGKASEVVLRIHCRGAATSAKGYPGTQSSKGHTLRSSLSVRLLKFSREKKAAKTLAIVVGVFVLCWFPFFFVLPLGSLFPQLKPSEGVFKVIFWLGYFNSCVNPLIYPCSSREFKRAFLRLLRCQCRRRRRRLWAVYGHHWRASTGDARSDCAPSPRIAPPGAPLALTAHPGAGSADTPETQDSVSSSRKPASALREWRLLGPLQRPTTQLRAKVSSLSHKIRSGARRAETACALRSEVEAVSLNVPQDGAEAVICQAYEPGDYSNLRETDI
T2 sequence (P43140 whole entry): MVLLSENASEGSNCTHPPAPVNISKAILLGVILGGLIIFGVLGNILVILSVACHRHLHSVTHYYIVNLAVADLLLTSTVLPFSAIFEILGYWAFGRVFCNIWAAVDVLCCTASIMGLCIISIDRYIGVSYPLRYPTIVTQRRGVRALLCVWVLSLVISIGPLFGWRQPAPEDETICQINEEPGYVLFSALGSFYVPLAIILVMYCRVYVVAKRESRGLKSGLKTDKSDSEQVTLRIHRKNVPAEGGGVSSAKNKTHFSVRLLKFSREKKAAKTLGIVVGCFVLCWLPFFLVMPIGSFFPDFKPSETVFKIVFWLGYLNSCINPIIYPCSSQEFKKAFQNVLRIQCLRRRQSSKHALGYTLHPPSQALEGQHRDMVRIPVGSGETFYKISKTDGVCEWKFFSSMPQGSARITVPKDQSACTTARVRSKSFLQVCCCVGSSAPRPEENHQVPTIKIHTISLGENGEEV

[4] = target: Adrenergic receptor alpha-2 (Rattus norvegicus) (UniProt P22086+P19328+P22909); test: Antagonism at alpha-2 adrenergic receptor, determined as dose required to produce a two fold shift of the dose-response curve to UK-14304 on the twitch response in rat vas deferens; format: functional, tissue-based
Method in brief: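 Pithed rats, iv. Antagonist given before a cumulative dose-response curve to UK-14,304 on the vas deferens twitch response. DR2 is the antagonist dose (μg/kg) giving a twofold shift of the curve. Separate groups of rats (n = 4-6).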

Rattus norvegicus [5] = test: In vivo ED40 is the raising diastolic blood pressure by 40 mm Hg in pithed rats. (postjunctional); format: functional; settings: Artery
Method in brief: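 Pithed rats, compound given iv in cumulative doses. ED40 is the dose (μg/kg) raising diastolic blood pressure by 40 mmHg. Separate groups of rats (n = 4-6).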

Rattus norvegicus [6] = test: In vivo dose required to inhibit vas deferens contraction by 25% after pretreatment with prazosin in pithed rats. (prejunctional); ant- antagonist; format: functional, organism-based; settings: filed as antagonist
Method in brief: (§1)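 Pithed rats pretreated with prazosin (1 mg/kg). Compound given iv in cumulative doses. ED25 is the dose (μg/kg) inhibiting vas deferens contraction by 25%. Separate groups of rats (n = 4-6).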

[7] = system: Adrenergic receptor alpha-2 (Rattus norvegicus); test: Agonism at alpha-2 adrenergic receptor, determined as dose required to produce a two fold shift of the cumulative dose-response curve to UK-14304 on the twitch response in rat vas deferens.
Rattus norvegicus [8] = test: In vivo antagonist dose producing two fold shift of cirazoline in pithed rats. (postjunctional);AG- agonist; format: functional, organism-based; settings: filed as agonist
Method in brief: (§2)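 Pithed rats, iv. Antagonist given before a cumulative dose-response curve to cirazoline on diastolic blood pressure. DR2 is the antagonist dose (μg/kg) giving a twofold rightward shift. Separate groups of rats (n = 4-6).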

[9] = target: Adrenergic receptor alpha-1 (Rattus norvegicus) (UniProt P15823+P23944+P43140); test: Agonism at alpha-1 adrenergic receptor, determined as the dose required to produce a two fold shift of the cirazoline on diastolic blood pressure.; format: functional, tissue-based; settings: Artery
Rattus norvegicus [10] = test: In vivo antagonist dose producing two fold shift of cirazoline in pithed rats. (postjunctional); AG- agonist; format: functional, organism-based; settings: filed as agonist
Method in brief: as §2

[11] = target: T2, Adrenergic receptor alpha-1; test: Inhibition of saturable binding of [3H]prazosin to alpha1-site in rat cerebral cortical membranes.; format: cell membranes, Membrane
Rattus norvegicus [12] = test: In vivo dose required to inhibit vas deferens contraction by 25% after pretreatment with prazosin in pithed rats. (prejunctional); format: functional
Method in brief: as §1

Rattus norvegicus [13] = test: In vivo antagonist dose producing two fold shift of cirazoline in pithed rats. […]; format: functional
Rattus norvegicus [14] = test: In vivo antagonist dose producing two fold shift of cirazoline in pithed rats. (postjunctional)
Rattus norvegicus [15] = test: In vivo antagonist dose producing two fold shift of cirazoline in pithed rats. (postjunctional); format: functional
Method in brief: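 Pithed rats, separate groups (n = 4-6). Cirazoline cumulative dose-response on diastolic blood pressure (postjunctional α1) was recorded with and without antagonist given iv. The antagonist dose (μg/kg, iv) giving a twofold rightward shift of the cirazoline curve was reported as DR2.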

Row | Compound | DR2 (Rattus norvegicus [1]) [mg/kg] | Ki [2] [nM] | Ki [3] [nM] | Prejunctional antagonist potency [4] | ED40 (Rattus norvegicus [5]) [µg/kg] | ED25 (Rattus norvegicus [6]) | Prejunctional agonist potency [7] | ED40 (Rattus norvegicus [8]) | Postjunctional agonist potency [9] | ED40 (Rattus norvegicus [10]) | Ki [11] [nM] | ED25 (Rattus norvegicus [12]) [µg/kg] | ED40 (Rattus norvegicus [13]) [µg/kg] | DR2 (Rattus norvegicus [14]) [mg/kg] | DR2 (Rattus norvegicus [15]) [mg/kg]
1 | CN1c2cccc(Cl)c2CC1C1=NCCN1.Cl (centres undefined) | 0.0024 | 0.16 | 13.1 | 10 | 0.2 | Antagonist | 0.29 | Agonist | 17 | – | – | – | – | – | –
2 | CCCN1c2ccccc2CC1C1=NCCN1 (centres undefined) | 0.0071 | 0.96 | – | 3.2 | 3.8 | Antagonist | 0 | – | 3.9 | Agonist | 3.7 | – | – | – | –
3 | CN1c2ccccc2CC1C1=NCCN1 (centres undefined) | – | 0.69 | 3.86 | 5.5 | 0.5 | – | 0.77 | Agonist | 3.8 | – | – | 4.1 | 3.7 | – | –
4 | CCN1c2cccc(Cl)c2CC1C1=NCCN1 (centres undefined) | 0.0015 | 0.42 | – | 8 | 0.8 | Antagonist | 0.51 | – | 4.4 | Agonist | 1.9 | – | – | – | –
5 | Cl.c1ccc(N2c3ccccc3CC2C2=NCCN2)cc1 (centres undefined) | 0.0094 | 3 | – | 0.5 | 1.1 | Antagonist | 0 | – | 5.3 | Agonist | 8.4 | – | – | – | –
6 | CCN1c2ccccc2CC1C1=NCCN1 (centres undefined) | 0.0016 | 0.24 | – | 9.1 | 3.3 | Antagonist | 0 | – | 1.4 | Agonist | 3.72 | – | – | – | –
7 | c1ccc2c(c1)OCC(C1=NCCN1)O2 (centres undefined) [IDAZOXAN] | 0.0202 | – | – | – | 65.5 | – | – | – | – | – | – | – | – | 1.43 | –
8 | COc1cc2nc(N3CCN(C(=O)c4ccco4)CC3)nc(N)c2cc1OC [PRAZOSIN] | 5.44 | – | – | – | – | – | – | – | – | – | – | – | – | – | 0.0094
